Compound activity from PubChem BioAssay.
OX1R antag-1 – blocks the human orexin 1 receptor; O43613; CHO/OX1R cells, Fluo-8 calcium fluorescence, orexin A; inhibition, % at 5 µM; hit rate 0.43% among 330,000; AID 434989;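 active = inhibition above its plate's threshold, mean inhibition of all tested compounds on the plate plus 3 SD, cut at about 37% in these data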;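 note: 0% = orexin A challenge wells and 100% = SB-334867-A antagonist wells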
Target sequence (O43613 whole entry, looked up): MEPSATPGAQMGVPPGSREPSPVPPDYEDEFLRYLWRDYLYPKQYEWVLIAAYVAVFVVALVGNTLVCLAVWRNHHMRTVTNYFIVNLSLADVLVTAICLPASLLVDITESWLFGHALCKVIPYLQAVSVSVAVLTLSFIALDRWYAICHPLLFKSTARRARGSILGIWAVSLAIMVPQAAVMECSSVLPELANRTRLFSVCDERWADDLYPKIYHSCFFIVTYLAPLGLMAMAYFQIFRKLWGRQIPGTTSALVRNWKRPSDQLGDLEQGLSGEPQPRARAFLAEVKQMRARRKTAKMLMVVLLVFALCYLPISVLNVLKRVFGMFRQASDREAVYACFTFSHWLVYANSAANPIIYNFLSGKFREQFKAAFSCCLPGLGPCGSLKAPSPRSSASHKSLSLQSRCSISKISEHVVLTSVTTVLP
CHO parental Ca – counter-screen for OX1R antagonists: effect in parental CHO cells; parental CHO-K1, ATP-induced calcium, Fluo-8 fluorescence; inhibition, % at 5.6 µM; hit rate 0.63% among 330,000; AID 463079;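 active = inhibition above that plate's mean sample inhibition plus 3 SD, cut at about 26% in these data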;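 note: 0% = ATP-challenged DMSO wells and 100% = DMSO wells without ATP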
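Material – parental CHO cells · Reagent – ATP stimulus · Compound – single nominal dose of 5.6 µM per compound · Detection – Fluo-8 fluorescence · Read-out basis – percent inhibition of calcium signal · Controls – ATP-challenged DMSO wells low, unchallenged DMSO wells high · Repeats – no replicates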
OX1R antag-2 – antagonists of human orexin 1 receptor (OX1R) | O43613 | OX1R-expressing cells, FRET antagonist read-out | inhibition, % at 6.6 µM | hit rate 1.8% among 330,000; in the data active = inhibition mostly above about 38%, no sharp cut-off; inactive = mostly below about 40%;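 note: 0% = agonist challenge alone and 100% = reference antagonist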
GPR7 antag – antagonists of human GPR7 (neuropeptides B/W receptor 1); hit rate 1.1% among 290,000; GPR7-expressing cells, fluorescence antagonist assay; inhibition, % at 4.4 µM; P48145; in the data active = inhibition above about 16%, passing the limit was not always enough;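 note: cells stimulated with the agonist NPW; 0% = agonist with vehicle and 100% = vehicle without agonist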
TAAR1 antag – human TAAR1 antagonism | Q96RJ0 | CHO RD-HGA16 TAAR1, Fluo-8 calcium fluorescence, antagonist | inhibition, % at 3 µM | hit rate 1.5% among 360,000;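 active = inhibition above a per-plate cutoff, the mean inhibition of test compounds on that plate plus 3 SD, cut at about 49% in these data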;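 note: 0% = DMSO plus EC80 beta-PEA response and 100% = DMSO alone without agonist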
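System: RD-HGA16 CHO cells with stable hTAAR1 and Gα16 | Probe or stimulus: EC80 β-phenethylamine stimulus | Dosing: 3 µM, single point | Times: Dye loading 75 min at 37 °C, then 30 min room temperature | Measured by: Fluo-8 calcium-sensitive fluorescence | Read-out basis: % inhibition of agonist calcium response | Replicates: n of 1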
TAAR1 ag – human TAAR1 agonism. CHO RD-HGA16 TAAR1, Fluo-8 calcium fluorescence; vehicle wells 0%, saturating PEA agonist 100%. activation, % at 3 µM. hit rate 0.99% among 360,000;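 active = activation above the mean activation of all test compounds in the run plus 3 SD, cut at about 38% in these data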
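Test system: RD-HGA16 (CHO) cells co-expressing Gα16 and hTAAR1; dosing: one-point dosing at 3 µM (nominal); timing: 17-24 h seeding, 75 min 37 °C dye, 30 min RT; signal: kinetic Fluo-8 calcium fluorescence; read-out basis: % activation relative to PEA EC100 response; controls: DMSO and PEA EC100; replicates: n 1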
The depositor's hits bear a star; nt = no result given; ! = a repeat was not active. An excerpt weighted towards active compounds, which were near 4.6% of everything screened.

SMILES	OX1R antag-1	CHO parental Ca	OX1R antag-2	GPR7 antag	TAAR1 antag	TAAR1 ag
Cc1cccn2c(CNCCc3ccco3)c(C(=O)N3CCOCC3)nc12	nt	nt	nt	-3	18	43*
CCCCCCCn1c(=O)c(C(=O)OC)c(N)c2ccccc21	41*	58*	60	-5	14	22
CCCCCCCCN1C(=O)[C@H](CC(=O)NCc2ccc(OC)c(OC)c2)C[C@@]2(C(=O)OC)CC(C)(C)CC=C12	nt	nt	nt	nt	-22	-2
Cc1ccc(C)c(NC(=O)[C@@H]2CCCN2S(=O)(=O)c2ccccc2F)c1	21	-10	43*	nt	10	5
C(=C\c1ccccc1)/CN1CCN(C(CCc2ccccc2)c2nnnn2C2CCCCC2)CC1 (configuration not stated)	nt	nt	nt	nt	-28	0
COc1cccc(S(=O)(=O)Nc2ccc3c(c2)C(=O)N(C)C[C@H](OC)[C@H](C)CN(Cc2ccccc2F)[C@@H](C)CO3)c1	nt	nt	nt	nt	1	1
CC(C)(C)n1nnnc1C(c1cccs1)N(Cc1ccc(Cl)cc1)CC1CCCO1 (configuration not stated)	-44	38*	9	-10	-7	-1
N#CC(C(O)c1ccccc1)N1CCOCC1 (configuration not stated)	nt	nt	nt	nt	-8	3
Cc1ccc(S(=O)(=O)N2CCCN(c3nc4cc(C)ccc4cc3C#N)CC2)cc1	38	-21	48*	-6	4	-2
O=C(CCc1ccccc1)NC1(Cc2ccccc2)CCN(CCCc2ccccc2)C1=O (configuration not stated)	-11	-29	7	nt	55*	7
CCOC(=O)C1CCN(C(=O)c2ccc3c(c2)NC(=O)/C(=C/c2ccccc2)S3)CC1	-24	-15	-2	13	14	-2
C/C(N)=C(/C#N)C(=O)CSc1nnc(SCc2ccc(Cl)cc2)s1	9	25	70	-3	52*!	4
O=C(COc1ccccc1C(=O)O)NC1CCCc2ccccc21 (configuration not stated)	-30	-4	12	14	-4	1
Cc1cc(C)cc(OCC(=O)OCC(=O)c2ccc3c(c2)NC(=O)CO3)c1	7	38*	24	-9	17	19
COc1cc(OC)cc(C(=O)Nc2nc(CC(=O)NCc3ccccc3OC)cs2)c1	-30	-22	13	nt	56*	6
CCCCCc1nc2c(C#N)c(-c3ccc(Cl)cc3)ccn2n1	-8	-2	16	-7	16	-1
O=C(/C=C/c1cccc([N+](=O)[O-])c1)Nc1cccc(NC(=O)c2cccs2)c1	-1	-13	70*	-14	58*	11
O=C(CCn1nc(-c2ccccc2)c2ccccc2c1=O)N1CCN(c2ccccc2)CC1	12	-26	62*	-7	-4	8
Cc1ccnc(NC(=O)c2cccc(NC(=O)c3ccc(Cl)cc3)c2)c1	nt	nt	nt	nt	44	9
CCN1C(=O)c2cccc3c(S(=O)(=O)N(C(C)=O)c4ccc(OC(C)=O)cc4)ccc1c23	-13	-12	10	nt	49*	21
O=C(c1ccc([N+](=O)[O-])cc1)N1CCN(C(=O)c2cccnc2)CC1	-15	12	53*	-1	-8	1
O=C(Cc1ccccc1)Nc1ccc(N2CCOCC2)cc1	-8	5	8	20	8	4
CCc1ccc(Nc2nnc(SCC(=O)Nc3sccc3C(N)=O)s2)cc1	-5	-25	26	-9	39	15
COC(=O)[C@@]12C[C@@H](CC(=O)NCCc3ccccc3OC)C(=O)N(Cc3ccco3)C1=CCC(C)(C)C2	nt	nt	nt	nt	3	6
COc1ccc(OCc2nn3c(Cn4cnc5ccccc54)nnc3s2)cc1	4	-9	8	-8	7	12
SMILES	OX1R antag-1	CHO parental Ca	OX1R antag-2	GPR7 antag	TAAR1 antag	TAAR1 ag
COc1ccc(C(=O)OCC(=O)c2c[nH]c3ccccc23)cc1OC	18	-11	32*	nt	21	7
CC(C1CC2CCC1C2)N1CC(O)=C(c2nc3ccccc3[nH]2)C1=N (configuration not stated)	-24	-33	17	21*	3	8
Cn1c(-c2ccccc2)c(Sc2ccccc2)c2cc(-c3ccc4cc[nH]c4c3)ccc21	nt	nt	nt	nt	-14	1
O=C(NNc1ccc([N+](=O)[O-])cn1)Nc1ccc(N=Nc2ccccc2)cc1	nt	nt	nt	nt	16	45*
COc1ccc(OC)c(Nc2cc(C)c3ccccc3n2)c1	-22	-28	11	21	11	-3
CN1CCN(c2ccccc2NC(=O)c2ccc(OCc3ccccc3)cc2)CC1	-20	-16	7	4	16	12
CC(CNC(=O)Cn1ccc2cc(S(=O)(=O)N3CCCC3)ccc21)c1ccccc1 (configuration not stated)	15	-20	43*	-3	-15	9
COC(=O)c1ccccc1S(=O)(=O)N(Cc1ccco1)Cc1cc2cc(OC)ccc2[nH]c1=O	4	-38	41*	-9	-4	8
CC(=O)c1c(C)[nH]c(C(=O)CSc2nc3ccccc3n2C)c1C	78*	51*	108*	9	55*	24
COc1ccccc1Cc1c(-c2ccccc2)nc2ccc(Cl)cn12	nt	nt	nt	nt	12	-1
CN1C(=O)C2(Nc3ccccc3-c3nc4ccccc4n32)c2ccccc21 (configuration not stated)	-11	-8	18	3	-7	4
CC(C)C(=O)Nc1ccc(C(=O)NNC(=S)NC(=O)c2cccs2)cc1	-6	-8	14	-9	6	-1
COCCn1c(SCC(=O)N2CCc3ccccc3C2)nc2ccccc2c1=O	-4	-16	72*	2	19	3
COc1ccc(S(=O)(=O)N(C)CC(=O)NCCc2ccccc2)cc1OC	-1	-8	0	-11	3	6
CCOc1cc(S(=O)(=O)Nc2ccc(CC)cc2)ccc1Cl	-3	42*	12	-12	14	0
N#CC(c1c(Cl)cccc1N1CCCCC1)N1CCCCC1 (configuration not stated)	nt	nt	nt	nt	-4	0
COc1ccc(C(CNC(=O)CCNS(=O)(=O)c2ccccc2)N2CCOCC2)cc1 (configuration not stated)	nt	nt	nt	nt	2	0
O=C(COC(=O)c1ccc(O)cc1)Nc1ccc(Cl)cc1	4	-6	10	8	47	41*
